For five molecules, MED, Ki and minimal effective dose results are on record in ChEMBL document CHEMBL1124569, “5-HT1A-receptor antagonism: N-alkyl derivatives of (R)-(-)-8,11-dimethoxynoraporphine” (J Med Chem, 1989).

Calls of active or inactive are those of the source. The rule behind the calls is not given here.

For experiment [1], the species on record is Rattus norvegicus. Nature of the experiment: Ability of compound to induce behavioral changes in rat; Not active. Format: functional, organism-based. An outline of the steps: (§1)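 Rats dosed subcutaneously and observed for locomotor activity and serotonin syndrome signs (flat body posture, forepaw extension and padding, abducted hindlimbs, forebody tremor). Antagonism was tested by giving the compound 15 min before subcutaneous 8-OH-DPAT.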

For a further experiment, the target named is D(2) dopamine receptor (Rattus norvegicus, UniProt P61169). Nature of the experiment: Binding affinity of compound against Dopamine receptor D2 binding site using radioligand [3H]spiperone.
The test system of experiment [2] is Felis catus. Nature of the experiment: Minimum effective dose administered intravenously for decrease in arterial pressure in cat heart. Format: functional. The settings on record: Artery, iv, read-out: MED. Put shortly: (§2)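 Cats anesthetized with pentobarbital sodium (30 mg/kg ip), intubated and ventilated, with bilateral vagotomy and atropine sulfate 200 μg/kg. Compound given iv via femoral vein, doses up to 1 mg/kg. Femoral arterial pressure and heart rate were recorded continuously. The right postganglionic cardioaccelerator nerve was stimulated at 2 Hz, 5 ms, 20 V.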

In experiment [3] the target is T1, 5-hydroxytryptamine receptor 1A (Rattus norvegicus, UniProt P19327).
T1 sequence (P19327 whole entry): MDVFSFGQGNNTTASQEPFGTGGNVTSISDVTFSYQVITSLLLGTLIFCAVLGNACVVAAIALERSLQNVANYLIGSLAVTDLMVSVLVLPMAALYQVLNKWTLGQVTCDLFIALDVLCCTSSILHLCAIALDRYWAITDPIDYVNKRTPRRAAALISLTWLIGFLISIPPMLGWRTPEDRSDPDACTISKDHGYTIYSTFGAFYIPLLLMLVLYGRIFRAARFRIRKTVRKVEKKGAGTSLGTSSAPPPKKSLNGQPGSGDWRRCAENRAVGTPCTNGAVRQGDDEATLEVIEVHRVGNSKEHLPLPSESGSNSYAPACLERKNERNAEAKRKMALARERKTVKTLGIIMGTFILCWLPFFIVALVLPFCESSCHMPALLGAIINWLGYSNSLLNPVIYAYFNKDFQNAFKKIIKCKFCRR
Nature of the experiment: Binding affinity of compound against 5-hydroxytryptamine 1A receptor binding site using radioligand [3H]8-OH-DPAT.

Experiment [4] concerns Felis catus. Nature of the experiment: Minimum effective dose administered intravenously for decrease in heart rate in cat. Format: functional. To be noted: iv, read-out: MED. An outline of the steps: as §2
The species named for experiment [5] is Rattus norvegicus. Nature of the experiment: Ability of compound to induce behavioral changes in rat. It counts as functional. The settings on record: read-out: MED. An outline of the steps:
as §1

Chain of D(2) dopamine receptor (P61169 whole entry): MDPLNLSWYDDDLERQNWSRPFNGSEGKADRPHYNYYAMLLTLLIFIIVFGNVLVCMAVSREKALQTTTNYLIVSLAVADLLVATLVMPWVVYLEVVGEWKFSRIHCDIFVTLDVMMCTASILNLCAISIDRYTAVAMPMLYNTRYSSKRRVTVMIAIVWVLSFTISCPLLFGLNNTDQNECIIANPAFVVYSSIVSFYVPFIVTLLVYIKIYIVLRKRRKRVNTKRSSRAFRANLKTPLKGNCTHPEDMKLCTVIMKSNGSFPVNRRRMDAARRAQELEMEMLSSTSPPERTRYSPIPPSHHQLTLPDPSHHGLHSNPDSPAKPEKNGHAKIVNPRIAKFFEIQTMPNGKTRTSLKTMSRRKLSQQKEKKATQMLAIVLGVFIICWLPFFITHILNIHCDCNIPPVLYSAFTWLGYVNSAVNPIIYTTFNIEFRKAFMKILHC

One may read the Ki as the dissociation constant of the complex between target and ligand, obtained from inhibition or displacement. A higher Ki goes with a looser hold on the target. In the case of `CCCN1CCc2cccc3c2[C@H]1Cc1c(OC)ccc(OC)c1-3`, the MED result in the experiment listed under Rattus norvegicus [1] is “inactive”. Also, the values for the Ki (at D(2) dopamine receptor; in experiment [3]) were 770 nM and 240 nM, respectively. Besides, the minimal effective dose in the experiment with Felis catus [2] and in the experiment on Felis catus [4] was more than 1 mg/kg throughout.
In the case of `COc1ccc(OC)c2c1C[C@@H]1c3c(cccc3-2)CCN1C`, the results for the inhibition constant Ki (on D(2) dopamine receptor; in experiment [3]) were 210 nM and 8.6 nM, respectively. Besides, the minimal effective dose in the experiment with Felis catus [2] is more than 1 mg/kg; in the experiment listed under Rattus norvegicus [5] it was 5 mg/kg; in the experiment on Felis catus [4] it was more than 1 mg/kg.
On D(2) dopamine receptor, `CCCN(CCC)C1CCc2cccc(O)c2C1` (stereo not drawn) [8-OH-DPAT] showed a Ki of 3500 nM. For the same molecule, the minimal effective dose came out at 0.01 mg/kg in the experiment with Felis catus [2], 0.5 mg/kg in the experiment listed under Rattus norvegicus [5] and 0.01 mg/kg in the experiment with Felis catus [4].
`O=C(CCCN1CCC2(CC1)C(=O)NCN2c1ccccc1)c1ccc(F)cc1` [SPIPERONE] returned a Ki in experiment [3] of 30 nM.
Turning to `CN1CCc2cccc3c2[C@H]1Cc1ccc(O)c(O)c1-3` [APOMORPHINE], the minimal effective dose with Felis catus [2] came to 0.01 mg/kg; in the experiment listed under Rattus norvegicus [5] it was 1 mg/kg; with Felis catus [4] it was 0.01 mg/kg.
